This is a sample that favours compounds with a hit; in the whole collection about 1.8% have one here.
NR2E3 ag-1 = inhibitors of NR2E3-RetCOR corepressor binding, primary screen, NR2E3 agonist project, biochemical, TR-FRET, GST-NR2E3, biotin-RetCOR | Photoreceptor-specific nuclear receptor (Homo sapiens), Q9Y5X4 | 1536-well | inhibition of corepressor binding, % at 4.78 µM | hit rate 0.12% among 320,000;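 active means percent inhibition above the cutoff of mean plus 3 SD of all tested compounds, set per screening campaign, cut at about 20% in these data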;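 further: 0% = DMSO wells and 100% = biotin wells as full block of FRET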
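Material: NR2E3–RetCOR corepressor complex / Incubation: Compound–protein incubation for 5 h at 4 °C / Dosing: compound at 4.8 µM, single dose / Detection: time-resolved FRET / Benchmarks: high control biotin, low control 0.6% DMSO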
Jurkat NFkB inh = inhibitors of induced NF-kB luciferase reporter, primary screen, TCR NF-kB activation inhibitor project, cell-based, luminescence, uHTS; Jurkat, PMA/ionomycin-induced NF-kB luciferase reporter; inhibition, % at 4 µM; hit rate 0.53% among 330,000; in the data active means inhibition above about 50%
NR2E3 ag-2 = NR2E3 agonists in two-hybrid cells, primary screen, cell-based, luminescence, CHO-S, Gal4-NCOR/VP16-NR2E3; hit rate 0.35% among 360,000; Photoreceptor-specific nuclear receptor (Homo sapiens), Q9Y5X4; luciferase; inhibition of corepressor binding, % at 3.98 µM;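 active means inhibition above the mean of all tested compounds plus 3 SD, cut at about 70% in these data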;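 further: 0% = DMSO with NR2E3 transfected cells and 100% = cells lacking NR2E3 construct; higher means lower luciferase signal from less NR2E3 corepressor binding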
697 NFkB inh = inhibitors of PMA/ionomycin-induced NF-kB reporter, 697 cells, primary screen, B-cell NF-kB inhibitor project, cell-based, luminescence, uHTS. inhibition, % at 4 µM. AID 435022, 2010. hit rate 0.33% among 330,000. 697 B-cell NF-kB luciferase reporter, 16 h; in the data active means inhibition above about 35%
Gli-Sufu block = Gli-Sufu pathway antagonists, primary screen, luciferase luminescence, Sufu-KO-LIGHT cells, uHTS. Sufu-KO-LIGHT fibroblasts, Gli luciferase reporter luminescence. inhibition, % at 5 µM. hit rate 0.74% among 340,000. AID 588413, 2011;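 active means inhibition above about 55%, limit read from the data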;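 further: 0% = DMSO-treated cells and 100% = wells with medium but no cells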
GalR3 antagonist = GalR3 antagonists in HEK293 cells, primary screen, cell-based, fluorescence readout. Galanin receptor type 3 (Homo sapiens), O60755. HEK293 GalR3-CNG cAMP membrane potential fluorescence; galR3 body fused to GalR1 C-terminus. inhibition, % at 3 µM. hit rate 0.44% among 360,000. AID 651719, 2012;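 active means inhibition above the screen-wide average plus 3 SD, cut at about 13% in these data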;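 further: forskolin and galanin both at EC90 stimulate the cells; cAMP rise reported by CNG channel membrane potential dye signal; 0% = forskolin plus galanin with DMSO and 100% = forskolin alone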
Target sequence (O60755 1-299 limits assumed): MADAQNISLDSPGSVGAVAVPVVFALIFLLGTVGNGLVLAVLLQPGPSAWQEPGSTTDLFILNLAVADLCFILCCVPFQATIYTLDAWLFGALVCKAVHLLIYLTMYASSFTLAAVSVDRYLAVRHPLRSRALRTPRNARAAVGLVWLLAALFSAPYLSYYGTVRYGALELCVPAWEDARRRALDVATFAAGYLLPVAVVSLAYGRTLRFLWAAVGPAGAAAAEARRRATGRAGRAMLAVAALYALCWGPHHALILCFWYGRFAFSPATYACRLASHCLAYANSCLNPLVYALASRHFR
697 NFkB conf = PMA/ionomycin-induced NF-kB reporter inhibitors, 697 retest, confirmation, B-cell NF-kB inhibitor project, cell-based, luminescence, single concentration. shares compounds with 697 NFkB inh. hit rate 35% among 2,000. AID 449746, 2010. inhibition, % at 4 µM. 697 B-cell NF-kB luciferase, 16 h; in the data active means inhibition mostly above about 28%, no sharp cut-off; inactive means mostly below about 22%
Numbers without * were called inactive; · = no result given.

SMILES	NR2E3 ag-1	Jurkat NFkB inh	NR2E3 ag-2	697 NFkB inh	Gli-Sufu block	GalR3 antagonist	697 NFkB conf
COCCCNc1nc2cc(OC)c(OC)cc2c2nc(-c3ccccc3)nn12	-1	-7	1	37*	4	-2	14
O=C(C[C@@H]1C/C=C\C[C@H](NC(=O)OCC2c3ccccc3-c3ccccc32)C(=O)OC[C@@H]2CCCN2C1=O)N[C@H](CO)Cc1ccccc1	·	2	-13	8	1	-2	·
O=C(C=Cc1ccc(OCc2ccccc2)cc1)c1c(F)cccc1F	·	·	·	·	·	-5	·
COc1cc(C(=O)NCc2cccnc2)ccc1OCC(=O)Nc1cccc(C(F)(F)F)c1	5	12	8	-32	29	-6	·
CC(=O)N(c1ccc(Cl)cc1)c1cn(C(C)=O)c2ccccc12	1	-2	4	9	-41	-5	·
C[C@@H]1CN([C@@H](C)CO)C(=O)CCCn2cc(nn2)CO[C@H]1CN(C)C(=O)NC1CCCCC1	·	·	·	·	·	-1	·
Cc1cc(Oc2cccnc2)ccc1NC(=O)Cc1c[nH]c2ccccc12	·	·	·	·	·	2	·
CCOC(=O)C1CCCCN1C(=O)CCc1c(C)nc2cc(-c3ccccc3)nn2c1C (configuration not stated)	3	20	-9	35*	25	-4	27
O=C(NCC1CCN(C(=O)C(=O)c2cc3ccccc3o2)CC1)c1ccc2c(c1)OCO2	·	·	·	·	·	1	·
Cc1nnc(SC(C)C(=O)Nc2ccc3ccccc3c2)n1C (configuration not stated)	3	-7	-4	16	1	-3	·
O=C(Nc1ccc(S(=O)(=O)N2CCOCC2)cc1)c1ccc(Cl)cc1Cl	2	15	18	14	17	-8	·
COc1ccc(CNC(=O)C2Cc3c(-c4ccc5c(c4)OCO5)ccnc3O2)cc1OC (configuration not stated)	·	·	-28	·	·	-10	·
Cc1cccc(CSc2nc3c(cc2C#N)CCC3)c1	0	-11	-29	-26	-17	-5	·
Cc1nc2cc(-c3cccc(F)c3)nn2c(C)c1CCC(=O)N1CCN(c2ccccn2)CC1	0	16	-7	48*	6	-2	28
Cc1cc2ccccn2c1C(=O)c1ccc(NN)c([N+](=O)[O-])c1	1	19	-24	45*	-1	-9	42*
Cc1c(CCC(=O)N2CCC(C(=O)O)CC2)c(=O)oc2cc3oc4c(c3cc12)CCCC4	2	0	-15	49*	6	-1	47*
COC(=O)[C@]12C[C@H](CC(=O)NCCCN3CCCC3=O)C(=O)N(Cc3ccccc3)C1=C[C@H](C(C)(C)C)O[C@@H]2C	·	·	·	·	·	3	·
COc1ccc(C(=O)Nc2ccc(OC)c([N+](=O)[O-])c2)cc1Br	0	7	-30	39*	12	-6	35*
Cc1ccc(C(=O)Oc2oc(-c3ccccc3)nc2C=Nc2ccc(N(C)C)cc2)cc1	1	-70	-112	35*	-34	0	9
CCN(c1ccccc1)S(=O)(=O)c1ccc(C(=O)Nc2nnc(COC)o2)cc1	4	0	20	-11	0	5	·
Cc1ccc(C(=O)CSc2nnc(COc3cccc(C)c3)o2)cc1	2	-4	-40	49*	6	-7	57*
CC(C)(C)c1ccc(/C=N/Nc2cccc(C(=O)O)c2)cc1	2	-55	-250	-97	-270	-3	·
Cc1ccc(CSCCNC(=O)c2ccc(NS(C)(=O)=O)cc2)cc1	-2	-12	-10	36*	-3	-2	-4
Cc1ccc(O)c(-c2cc(C(F)(F)F)[nH]n2)c1	-4	10	-26	40*	5	-7	22
